# Target: T1, Dopamine receptor (Rattus norvegicus) (UniProt P25115+P19020+P30729+P18901+P61169)
# Experiment: Evaluation for contralateral turning in 6-hydroxy-dopamine-lesioned rats administered intraperitoneally at the dose 1 mg/kg Maximum intensity (turnings/min)
# Type: functional, organism-based
# Design: dose 1 mg/kg
# Conditions: not given
# How it was run: (§1)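 Rats carrying a unilateral lesion of the nigrostriatal pathway were scored for induced turning toward the side contralateral to the lesion, using an Ungerstedt-type rotation procedure.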
row,SMILES,Max intensity [turns min-1]
1,CCCN(CCCOC)C1CCc2c(O)cccc2C1 (stereo not drawn),7.4
2,CCCN(CCCc1ccccc1)C1CCc2c(O)cccc2C1 (stereo not drawn),6.6
3,C=CCCCN(CCC)C1CCc2c(O)cccc2C1 (stereo not drawn),7.7
4,CCCN(CCC)C1CCc2c(O)cccc2C1 (stereo not drawn) [5-OH-DPAT],22.7
5,CCCN(CCc1ccccc1)C1CCc2c(O)cccc2C1 (stereo not drawn),8.7
6,CCCN(CCCO)C1CCc2c(O)cccc2C1 (stereo not drawn),10.2
7,CCCN(CCCCl)C1CCc2c(O)cccc2C1 (stereo not drawn),12.5
8,CCCN(CCCN=[N+]=[N-])C1CCc2c(O)cccc2C1 (stereo not drawn),6.7
9,CN1C[C@@H](CC#N)C[C@@H]2c3cccc4[nH]cc(c34)C[C@H]21 [DELERGOTRILE],14.4
10,"CCCN(CCCSC)C1CCc2c(O)cccc2C1 (single isomer, unassigned; (-)) [listing 1 of 2 here]",15.2
11,CCCN(CCCSC)C1CCc2c(O)cccc2C1 (stereo in doubt; 12) [listing 1 of 2 here],9.8
12,CCCN(CCCCC#N)C1CCc2c(O)cccc2C1 (stereo not drawn),10.8
13,CCCN(CCCC#N)C1CCc2c(O)cccc2C1 (stereo in doubt; 3) [listing 1 of 2 here],10.3
14,CCCN(CCCC#N)C1CCc2c(O)cccc2C1 (stereo in doubt; (-)-3) [listing 1 of 2 here],12
15,CCCN1C[C@H](CSC)C[C@@H]2c3cccc4[nH]cc(c34)C[C@H]21 [PERGOLIDE],9.7

# Target: T1, Dopamine receptor (Rattus norvegicus)
# Experiment: Evaluation for contralateral turning in 6-hydroxy-dopamine-lesioned rats administered intraperitoneally at the dose 1 mg/kg total turnings
# Type: functional, organism-based
# Design: dose 1 mg/kg
# Conditions: not given
# How it was run: as §1
row,SMILES,Total turnings
1,CN(CCCC#N)C1CCc2c(O)cccc2C1 (stereo not drawn),< 150
2,CCCN(CCCOC)C1CCc2c(O)cccc2C1 (stereo not drawn),347
3,CCCN(CCCc1ccccc1)C1CCc2c(O)cccc2C1 (stereo not drawn),656
4,C=CCCCN(CCC)C1CCc2c(O)cccc2C1 (stereo not drawn),1740
5,CCCN(CCC)C1CCc2c(O)cccc2C1 (stereo not drawn) [5-OH-DPAT],2540
6,CCCN(CCc1ccccc1)C1CCc2c(O)cccc2C1 (stereo not drawn),1520
7,CCCN(CCCO)C1CCc2c(O)cccc2C1 (stereo not drawn),721
8,CCCN(CCCCl)C1CCc2c(O)cccc2C1 (stereo not drawn),2660
9,CCCN(CCCN=[N+]=[N-])C1CCc2c(O)cccc2C1 (stereo not drawn),1860
10,CN1C[C@@H](CC#N)C[C@@H]2c3cccc4[nH]cc(c34)C[C@H]21 [DELERGOTRILE],2610
11,CCCN(CCC#N)C1CCc2c(O)cccc2C1 (stereo not drawn),< 150
12,"CCCN(CCCSC)C1CCc2c(O)cccc2C1 (single isomer, unassigned; (-)) [listing 1 of 2 here]",3590
13,CCCN(CCCSC)C1CCc2c(O)cccc2C1 (stereo in doubt; 12) [listing 1 of 2 here],1980
14,CCCN(CCCCC#N)C1CCc2c(O)cccc2C1 (stereo not drawn),1460
15,CCCN(CCCC#N)C1CCc2c(O)cccc2C1 (stereo in doubt; 3) [listing 1 of 2 here],1170
16,CCN(CCCC#N)C1CCc2c(O)cccc2C1 (stereo not drawn),< 150
17,CCCN(CCCC#N)C1CCc2c(O)cccc2C1 (stereo in doubt; (-)-3) [listing 1 of 2 here],3260
18,CCCN1C[C@H](CSC)C[C@@H]2c3cccc4[nH]cc(c34)C[C@H]21 [PERGOLIDE],1800

# Tested on: Rattus norvegicus
# Experiment: Compound was evaluated for the contralateral turning in 6-hydroxy-dopamine-lesioned rats administered intraperitoneally at the dose 1 mg/kg
# Type: functional
# Conditions: route intraperitoneal
# How it was run: as §1
SMILES,Duration [h],Max intensity [turns min-1],Total turnings
CCCN(CCCNS(=O)(=O)N(C)C)C1CCc2c(O)cccc2C1 (stereo not drawn),4,7.6,857
CCCN(CCCC(=O)NC)C1CCc2c(O)cccc2C1 (stereo not drawn),6,6.4,413
CCCN(CCNS(=O)(=O)N(CC)CC)C1CCc2c(O)cccc2C1 (stereo not drawn),3,7.8,1015
CCCN(CCCNC(C)=O)C1CCc2c(O)cccc2C1 (stereo not drawn),4,1.6,159
CCCN(CCCNC(=O)OCC)C1CCc2c(O)cccc2C1 (stereo not drawn),5,10.4,1216
CCCN(CCCS(C)(=O)=O)C1CCc2c(O)cccc2C1 (stereo not drawn),1,5.7,531
CCCN(CCCC(=O)OC)C1CCc2c(O)cccc2C1 (stereo not drawn),,,<150
CCN(CC)S(=O)(=O)N[C@H]1C[C@@H]2c3cccc4[nH]cc(c34)C[C@H]2N(C)C1 [ETISULERGINE],>7,11.8,3688

# Target: not listed separately
# Experiment: Dopamine receptor binding affinity by displacing the radioligand [3H]-dopamine from dopamine receptor.
# Design: species or system Bos taurus
# Conditions: not given
# How it was run: (§2)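 Radioligand displacement was run on membrane fractions from calf caudate nucleus, with [3H]DA or [3H]spiroperidol as the labelled ligand.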
row,SMILES,IC50 [nM]
1,CN(CCCC#N)C1CCc2c(O)cccc2C1 (stereo not drawn),500
2,CCCN(CCCNS(=O)(=O)N(C)C)C1CCc2c(O)cccc2C1 (stereo not drawn),100
3,CCCN(CCCOC)C1CCc2c(O)cccc2C1 (stereo not drawn),150
4,CCCN(CCCC(=O)NC)C1CCc2c(O)cccc2C1 (stereo not drawn),38
5,CCCN(CCCC#N)C1CCc2c(O)cccc2C1 (stereo in doubt; 3) [listing 2 of 2 here],35
6,CCCN(CCNS(=O)(=O)N(CC)CC)C1CCc2c(O)cccc2C1 (stereo not drawn),41
7,CCCN(CCCNC(C)=O)C1CCc2c(O)cccc2C1 (stereo not drawn),190
8,CCCN(CCCNC(=O)OCC)C1CCc2c(O)cccc2C1 (stereo not drawn),77
9,CCCN(CCCc1ccccc1)C1CCc2c(O)cccc2C1 (stereo not drawn),48
10,C=CCCCN(CCC)C1CCc2c(O)cccc2C1 (stereo not drawn),48
11,"CCCN(CCCSC)C1CCc2c(O)cccc2C1 (single isomer, unassigned; (-)) [listing 2 of 2 here]",38
12,CCCN(CCCS(C)(=O)=O)C1CCc2c(O)cccc2C1 (stereo not drawn),110
13,CCCN(CCC)C1CCc2c(O)cccc2C1 (stereo not drawn) [5-OH-DPAT],49
14,CCCN(CCc1ccccc1)C1CCc2c(O)cccc2C1 (stereo not drawn),40
15,CCCN(CCCNC(=O)N(CC)CC)C1CCc2c(O)cccc2C1 (stereo not drawn),220
16,CCCN(CCCO)C1CCc2c(O)cccc2C1 (stereo not drawn),185
17,CCCN(CCCCl)C1CCc2c(O)cccc2C1 (stereo not drawn),46
18,CCCN(CCCN=[N+]=[N-])C1CCc2c(O)cccc2C1 (stereo not drawn),58
19,CN1C[C@@H](CC#N)C[C@@H]2c3cccc4[nH]cc(c34)C[C@H]21 [DELERGOTRILE],265
20,CCCN(CCC#N)C1CCc2c(O)cccc2C1 (stereo not drawn),130
21,CCCN(CCCCC#N)C1CCc2c(O)cccc2C1 (stereo not drawn),91
22,CCCN(CCCC#N)C1CCc2c(O)cccc2C1 (stereo in doubt; (-)-3) [listing 2 of 2 here],37
23,CCCN(CCCSC)C1CCc2c(O)cccc2C1 (stereo in doubt; 12) [listing 2 of 2 here],43
24,"CCCN(CCCC#N)C1CCc2c(O)cccc2C1 (single isomer, unassigned; (+))",490
25,CCN(CCCC#N)C1CCc2c(O)cccc2C1 (stereo not drawn),68
26,CCCN(CCCN)C1CCc2c(O)cccc2C1 (stereo not drawn),2000
27,CCCN(CCCC(=O)OC)C1CCc2c(O)cccc2C1 (stereo not drawn),140
28,CCN(CC)S(=O)(=O)N[C@H]1C[C@@H]2c3cccc4[nH]cc(c34)C[C@H]2N(C)C1 [ETISULERGINE],120
29,CCCN1C[C@H](CSC)C[C@@H]2c3cccc4[nH]cc(c34)C[C@H]21 [PERGOLIDE],18

# Target: not listed separately
# Experiment: Dopamine receptor binding affinity by displacing the radioligand [3H]spiroperidol from dopamine receptor.
# Design: species or system Bos taurus
# Conditions: not given
# How it was run: as §2
row,SMILES,IC50 [nM]
1,CN(CCCC#N)C1CCc2c(O)cccc2C1 (stereo not drawn),3500
2,CCCN(CCCNS(=O)(=O)N(C)C)C1CCc2c(O)cccc2C1 (stereo not drawn),370
3,CCCN(CCCOC)C1CCc2c(O)cccc2C1 (stereo not drawn),2200
4,CCCN(CCCC(=O)NC)C1CCc2c(O)cccc2C1 (stereo not drawn),825
5,CCCN(CCCC#N)C1CCc2c(O)cccc2C1 (stereo in doubt; 3) [listing 2 of 2 here],790
6,CCCN(CCNS(=O)(=O)N(CC)CC)C1CCc2c(O)cccc2C1 (stereo not drawn),220
7,CCCN(CCCNC(C)=O)C1CCc2c(O)cccc2C1 (stereo not drawn),1800
8,CCCN(CCCNC(=O)OCC)C1CCc2c(O)cccc2C1 (stereo not drawn),525
9,CCCN(CCCc1ccccc1)C1CCc2c(O)cccc2C1 (stereo not drawn),140
10,C=CCCCN(CCC)C1CCc2c(O)cccc2C1 (stereo not drawn),400
11,"CCCN(CCCSC)C1CCc2c(O)cccc2C1 (single isomer, unassigned; (-)) [listing 2 of 2 here]",230
12,CCCN(CCCS(C)(=O)=O)C1CCc2c(O)cccc2C1 (stereo not drawn),1860
13,CCCN(CCC)C1CCc2c(O)cccc2C1 (stereo not drawn) [5-OH-DPAT],1350
14,CCCN(CCc1ccccc1)C1CCc2c(O)cccc2C1 (stereo not drawn),180
15,CCCN(CCCNC(=O)N(CC)CC)C1CCc2c(O)cccc2C1 (stereo not drawn),1300
16,CCCN(CCCO)C1CCc2c(O)cccc2C1 (stereo not drawn),1450
17,CCCN(CCCCl)C1CCc2c(O)cccc2C1 (stereo not drawn),1020
18,CCCN(CCCN=[N+]=[N-])C1CCc2c(O)cccc2C1 (stereo not drawn),530
19,CN1C[C@@H](CC#N)C[C@@H]2c3cccc4[nH]cc(c34)C[C@H]21 [DELERGOTRILE],520
20,CCCN(CCC#N)C1CCc2c(O)cccc2C1 (stereo not drawn),7500
21,CCCN(CCCCC#N)C1CCc2c(O)cccc2C1 (stereo not drawn),1500
22,CCCN(CCCC#N)C1CCc2c(O)cccc2C1 (stereo in doubt; (-)-3) [listing 2 of 2 here],370
23,CCCN(CCCSC)C1CCc2c(O)cccc2C1 (stereo in doubt; 12) [listing 2 of 2 here],220
24,"CCCN(CCCC#N)C1CCc2c(O)cccc2C1 (single isomer, unassigned; (+))",3500
25,CCN(CCCC#N)C1CCc2c(O)cccc2C1 (stereo not drawn),920
26,CCCN(CCCN)C1CCc2c(O)cccc2C1 (stereo not drawn),4580
27,CCCN(CCCC(=O)OC)C1CCc2c(O)cccc2C1 (stereo not drawn),910
28,CCN(CC)S(=O)(=O)N[C@H]1C[C@@H]2c3cccc4[nH]cc(c34)C[C@H]2N(C)C1 [ETISULERGINE],25
29,CCCN1C[C@H](CSC)C[C@@H]2c3cccc4[nH]cc(c34)C[C@H]21 [PERGOLIDE],145

# Target: T1, Dopamine receptor (Rattus norvegicus)
# Experiment: Evaluation for contralateral turning in 6-hydroxy-dopamine-lesioned rats administered intraperitoneally at the dose 1 mg/kg duration
# Type: functional, organism-based
# Design: dose 1 mg/kg
# Conditions: not given
# How it was run: as §1
row,SMILES,Duration [h]
1,CCCN(CCCOC)C1CCc2c(O)cccc2C1 (stereo not drawn),2
2,CCCN(CCCc1ccccc1)C1CCc2c(O)cccc2C1 (stereo not drawn),5
3,C=CCCCN(CCC)C1CCc2c(O)cccc2C1 (stereo not drawn),7
4,CCCN(CCC)C1CCc2c(O)cccc2C1 (stereo not drawn) [5-OH-DPAT],6
5,CCCN(CCc1ccccc1)C1CCc2c(O)cccc2C1 (stereo not drawn),6
6,CCCN(CCCO)C1CCc2c(O)cccc2C1 (stereo not drawn),3
7,CCCN(CCCCl)C1CCc2c(O)cccc2C1 (stereo not drawn),7
8,CCCN(CCCN=[N+]=[N-])C1CCc2c(O)cccc2C1 (stereo not drawn),7
9,CN1C[C@@H](CC#N)C[C@@H]2c3cccc4[nH]cc(c34)C[C@H]21 [DELERGOTRILE],> 7
10,"CCCN(CCCSC)C1CCc2c(O)cccc2C1 (single isomer, unassigned; (-)) [listing 1 of 2 here]",7
11,CCCN(CCCSC)C1CCc2c(O)cccc2C1 (stereo in doubt; 12) [listing 1 of 2 here],7
12,CCCN(CCCCC#N)C1CCc2c(O)cccc2C1 (stereo not drawn),4
13,CCCN(CCCC#N)C1CCc2c(O)cccc2C1 (stereo in doubt; 3) [listing 1 of 2 here],3
14,CCCN(CCCC#N)C1CCc2c(O)cccc2C1 (stereo in doubt; (-)-3) [listing 1 of 2 here],6
15,CCCN1C[C@H](CSC)C[C@@H]2c3cccc4[nH]cc(c34)C[C@H]21 [PERGOLIDE],> 7
